Measurements from ChEMBL document CHEMBL1151715, “Novel D-xylose derivatives stimulate muscle glucose uptake by activating AMP-activated protein kinase alpha” (J Med Chem, 2008).
Activity calls are given as the source filed them. No cut-off for these calls is given here.

Legend:
[1] = test system: L6; experiment: Effect on [3H]2-deoxy-D-glucose uptake in rat L6 cells at 20 mM upto 48 hrs relative to control; format: functional
[2] = Cytotoxicity against rat L6 cells by MTT assay; format: cell-based
In short: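 MTT assay on L6 myotubes after the treatment incubations: MTT at 2 mg/mL in αMEM for 30 min at 37 °C, formazan dissolved in DMSO, absorbance read at 570 nm.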

[3] = test system: L6; experiment: Effect on [3H]2-deoxy-D-glucose uptake in rat L6 cells at 200 uM relative to control; format: functional
In short: (§1)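 L6 myotubes were held in αMEM with 2% FCS and 23.0 mM D-glucose for 24 h. They were then treated with increasing concentrations in medium with 10% FCS and 23.0 mM D-glucose for 7 or 18 h; vehicle controls ran 18 h. After washing, uptake was measured with 0.1 mM dGlc plus 1.3 µCi/mL [3H]dGlc in PBS pH 7.4 for 5 min at room temperature. Ice-cold PBS stop, SDS lysis, scintillation counting; basal rate set to 100%.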

[4] = test system: L6; experiment: Increase in [3H]2-deoxy-D-glucose uptake in rat L6 cells at 20 mM preincubated 24 hrs with D-glucose assessed after 6 hrs relative to control; format: functional
In short: (§2)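 L6 myotubes were preconditioned 24 h at 23.0 mM D-glucose, then incubated up to 10 h in the same medium plus pentose (20.0 mM for time course; dose-response for half-maximal and maximal). Cells were washed with PBS, then given a 5-min room-temperature uptake of 0.1 mM dGlc with 1.3 µCi/mL [3H]dGlc. Counts were normalised to protein against untreated controls.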

[5] = test system: L6; experiment: Effect on [3H]2-deoxy-D-glucose uptake in rat L6 cells at 5 mM after 7 hrs relative to control in presence of insulin; format: functional, cell-based
In short: (§3)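 L6 myotubes were preconditioned 24 h at 23.0 mM D-glucose, then given fresh αMEM with 23.0 mM D-glucose plus agent for 7 h. Insulin (200 nM) was added for the last 30 min. A 5-min [3H]dGlc uptake (0.1 mM dGlc, 1.3 µCi/mL) was run in PBS at room temperature, with the 23.0 mM glucose basal rate set to 100%.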

[6] = test system: L6; experiment: Increase in [3H]2-deoxy-D-glucose uptake in rat L6 cells preincubated with 23 mM D-glucose for 24 hrs at 5 mM after 7 hrs relative to control; format: functional; in short: as §3
[7] = test system: L6; experiment: Effect on [3H]2-deoxy-D-glucose uptake in rat L6 cells at 5 uM relative to control; format: functional, cell-based; details: TDE = time-dependent effect; in short: as §1
[8] = Effect on [3H]2-deoxy-D-glucose uptake in human skeletal muscle cells at 50 uM relative to control; format: functional
[9] = test system: L6; experiment: Increase in GLUT4myc abundance in rat L6 cell membrane at 50 uM after 7 hrs; format: functional, cell-based
In short: (§4)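 Myc-tagged GLUT1 or GLUT4 L6 myotubes were preconditioned at 5.5 or 23.0 mM glucose for 24 h, then treated in 10% FCS medium for 7 h (18 h for the 5 µM agent). Insulin was 200 nM for 30 min. Intact cells were labeled with rabbit anti-myc (1:200), fixed in 3% formaldehyde, and given HRP anti-rabbit IgG (1:2000). OPD colour was read at 492 nm.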

[10] = test system: L6; experiment: Inhibition of [3H]2-deoxy-D-glucose uptake in rat L6 cells at 50 uM in presence of 100 nM wortmannin; format: functional, cell-based
In short: (§5)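 L6 myotubes at 23 mM D-glucose received 100 nM wortmannin 30 min before the agents. Treatment ran in 10% FCS medium for 7 h (18 h for the 5 µM agent). A 5-min [3H]dGlc uptake (0.1 mM dGlc, 1.3 µCi/mL) in PBS at room temperature followed, with the vehicle basal rate set to 100%.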

[11] = test system: L6; experiment: Activation of 5-AMP-induced AMPKalpha in rat L6 cells assessed as […] phosphorylation at 50 uM relative to control; format: cell-based
In short: (§6)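 L6 myotubes preconditioned 24 h in αMEM with 2% FCS and 23.0 mM D-glucose, then given fresh medium with 10% (v/v) FCS, 23.0 mM D-glucose and test agent; controls received vehicle. Whole-cell lysates (Tris pH 7.5 with phosphatase and protease inhibitors) were blotted for AMPKα and […]-AMPKα, detected by ECL, and bands quantified by densitometry.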

[12] = test system: L6; experiment: Increase in GLUT1myc abundance in rat L6 cell membrane at 50 uM after 7 hrs; format: functional, cell-based; in short: as §4
[13] = test system: L6; experiment: Activation of 5-AMP-induced AMPKalpha in rat L6 cells assessed as […] phosphorylation at 50 uM relative to control in presence of compound C; format: cell-based
[14] = test system: L6; experiment: Effect on [3H]2-deoxy-D-glucose uptake in rat L6 cells at 150 uM relative to control; format: functional, cell-based; details: TDE = time-dependent effect; in short: as §1
[15] = test system: L6; experiment: (§7) Effect on [3H]2-deoxy-D-glucose uptake in rat L6 cells at 50 uM relative to control; format: functional, cell-based; details: TDE = time-dependent effect; in short: as §1
[16] = test system: L6; experiment: Increase in GLUT1myc abundance in rat L6 cell membrane at 20 mM after 7 hrs; format: functional, cell-based; in short: as §4
[17] = test system: L6; experiment: Increase in GLUT1myc abundance in rat L6 cell membrane at 5 µM after 18 hrs; format: functional, cell-based; in short: as §4
[18] = test system: L6; experiment: Increase in GLUT1myc abundance in rat L6 cell membrane at 150 uM after 7 hrs; format: functional, cell-based; in short: as §4
[19] = species: Homo sapiens; experiment: Activation of 5-AMP-induced AMPKalpha in human skeletal muscle cells assessed as […] phosphorylation at 50 uM relative to control
In short: (§8)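 Primary human skeletal myoblasts from the rectus abdominis of a donor were differentiated into myotubes and treated in medium with 10% (v/v) FCS, 23.0 mM D-glucose and agent, with vehicle controls. Whole-cell lysates were Western blotted for total AMPKα and […]-AMPKα, with ECL detection and densitometry.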

[20] = test system: L6; experiment: Half-maximal stimulation of [3H]2-deoxy-D-glucose uptake in rat L6 cells preincubated 24 hrs with D-glucose assessed after 6 hrs; format: functional; in short: as §2
[21] = test system: L6; experiment: Maximal stimulation of [3H]2-deoxy-D-glucose uptake in rat L6 cells preincubated 24 hrs with D-glucose assessed after 6 hrs; format: functional; in short: as §2
[22] = test system: L6; experiment: Induction of [3H]2-deoxy-D-glucose uptake in rat L6 cells at 20 mM after 6 hrs relative to control; format: functional; in short: as §2
[23] = test system: L6; experiment: Induction of [3H]3-O-methyl-D-glucose uptake in rat L6 cells at 20 mM after 6 hrs relative to control; format: functional
In short: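 L6 myotubes were preconditioned 24 h at 23.0 mM glucose, then given D-xylose at 20.0 mM for 6 h. Cells were PBS-washed and incubated 90 s at room temperature with 10 µM 3-O-methylglucose, 5.0 µCi/mL [3H]MeGlc and 0.5 µCi/mL [14C]sucrose. The stop wash was ice-cold PBS with 20 mM glucose, 10 µM cytochalasin B and 2 mM HgCl2. Extracellular 3H was subtracted using sucrose counts.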

[24] = test system: L6; experiment: Effect on [3H]2-deoxy-D-glucose uptake in rat L6 cells at 20 mM after 7 hrs relative to control in presence of insulin; format: functional, cell-based; in short: as §3
[25] = Effect on [3H]2-deoxy-D-glucose uptake in human skeletal muscle cells at 20 mM relative to control; format: functional
[26] = test system: L6; experiment: Increase in GLUT4myc abundance in rat L6 cell membrane at 20 mM after 7 hrs; format: functional, cell-based; in short: as §4
[27] = test system: L6; experiment: Inhibition of [3H]2-deoxy-D-glucose uptake in rat L6 cells at 20 mM in presence of 100 nM wortmannin; format: functional, cell-based; in short: as §5
[28] = test system: L6; experiment: Activation of 5-AMP-induced AMPKalpha in rat L6 cells assessed as Tyr172 phosphorylation at 20 mM relative to control; format: cell-based; in short: as §6
[29] = species: Homo sapiens; experiment: Activation of 5-AMP-induced AMPKalpha in human skeletal muscle cells assessed as Tyr172 phosphorylation at 20 mM relative to control; in short: as §8
[30] = test system: L6; experiment: Activation of 5-AMP-induced AMPKalpha in rat L6 cells assessed as reduction in Tyr172 phosphorylation at 20 mM relative to control in presence of compound C; format: cell-based; design: scale not given: the % may be the effect or the level left
[31] = test system: L6; experiment: Activation of AMPKalpha in rat L6 cells assessed as ATP concentration per mg of protein at 20 mM in presence of 23 mM D-glucose; format: cell-based
In short: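 L6 myotubes were preconditioned at 5.0 or 23.0 mM D-glucose for 24 h, then treated. Cells were washed in cold 0.15 M Tris-HCl pH 7.75 and extracted with ice-cold 0.5% TCA. The cleared supernatant was assayed with luciferase/D-luciferin luminescence at room temperature against an ATP standard curve, expressed per mg protein. DNP 5 mM for 10 min served as the positive control.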

[32] = test system: L6; experiment: Decrease in GLUT4myc abundance in rat L6 cell membrane pretreated with 23.0 mM D-glucose for 24 hrs at 20 mM after 7 hrs; format: functional; design: scale not given: the % may be the effect or the level left
[33] = test system: L6; experiment: Activation of 5-AMP-induced AMPKalpha in rat L6 cells assessed as […] phosphorylation at 0.25 M relative to control; format: cell-based
In short: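 AICAR-type positive control on L6 myotubes: 0.25 M D-sorbitol for 30 min. Whole-cell lysates were blotted for total AMPKα and phospho-Thr172 AMPKα, detected by ECL, with bands quantified by densitometry.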

[34] = test system: L6; experiment: as §7; format: functional; in short: as §1

Structure (SMILES): CCOC1OC[C@@H](O)[C@H](O)[C@H]1O (some centres not stated)
- fold change (FC) [1]: 1.01
- MCC [2]: 50 mM

Structure (SMILES): CC(=O)O[C@@H]1OC[C@@H](OC(C)=O)[C@H](OC(C)=O)[C@H]1OC(C)=O
- fold change (FC) [1]: 1.05
- fold change (FC) [3]: 0.99
- MCC [2]: 0.5 mM

Structure (SMILES): CO[C@H]1C(O)OC[C@@H](O)[C@@H]1O (some centres not stated)
- MCC [2]: 50 mM

Structure (SMILES): OC1OC[C@@H](O)[C@@H](O)[C@@H]1O (stereo partly drawn) [D-ARABINOSE]
- fold change (FC) [4]: 1.38

Structure (SMILES): COC[C@H]1OC(O)[C@H](O)[C@H]1O (some centres not stated)
- fold change (FC) [1]: 1.03
- MCC [2]: 50 mM

Structure (SMILES): CCO[C@H]1[C@H](O)COC(O)[C@@H]1O (some centres not stated)
- Activity [5]: Active
- fold change (FC) [6]: 2.79

Structure (SMILES): COC(OC)[C@@H]1OC(c2ccc(F)cc2)O[C@@H]2COC(c3ccc(F)cc3)O[C@@H]21 (some centres not stated)
- MCC [2]: 0.25 mM

Structure (SMILES): CCSC(SCC)[C@@H]1O[C@H](c2ccccc2)O[C@H](CO)[C@@H]1OC
- Activity [7]: tde
- fold change (FC) [8]: 1.4
- Activity [9]: Active
- Activity [10]: Active
- fold change (FC) [11]: 3.98
- Activity [12]: inactive
- Activity [13]: 69.2%
- Activity [14]: tde
- Activity [15]: tde
- Activity ([16]; 50 uM, in the assay text read “at 50 uM” for “at 20 mM”): inactive
- Activity [17]: inactive
- Activity [18]: inactive
- Activity [19]: Active

Structure (SMILES): CO[C@H]1[C@H](O)COC(O)[C@@H]1O (some centres not stated)
- fold change (FC) [6]: 2.1

Structure (SMILES): O=C[C@H](O)[C@@H](O)[C@H](O)CO [XYLOSE]
- fold change (FC) [4]: 1.77
- Activity [20]: 5.8 mM
- Activity [21]: 13.7 mM
- fold change (FC) [22]: 1.51
- fold change (FC) [23]: 1.69
- Activity [24]: Active
- fold change (FC) [25]: 1.43
- Activity [26]: Active
- Activity [27]: Active
- fold change (FC) [28]: 3.23
- Activity [29]: Active
- Activity [12]: inactive
- Activity [30]: 68.9%
- Activity [31]: 1.6 mmol
- Activity [32]: 50%
- Activity ([16]; 20 mM): inactive
- Activity [17]: inactive
- Activity [18]: inactive

Structure (SMILES): OC[C@@H](O)[C@@H](O)[C@H](O)[C@@H](O)CO
- Activity [33]: Active

Structure (SMILES): CC1(C)O[C@H]2O[C@H](CO)[C@H](O)[C@H]2O1
- fold change (FC) [34]: 0.94
- MCC [2]: 0.15 mM
